This is a sample that favours compounds with a hit; in the whole collection about 0.99% have one here.
GSK3 alpha inh: blocks human GSK-3 alpha kinase; inhibition, % at 10 µM; ADP-Glo luminescence, 60 min; P49840; 320,000 tested, 0.1% active; AID 2650;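 active = more than half of replicates show inhibition above 20%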;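 also: GST-tagged GSK-3 alpha with peptide substrate and 25 µM ATP; 0% = DMSO neutral wells and 100% = GW8510 positive control wells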
Dyrk1A ADPGlo: blocks rat Dyrk1A kinase activity; Q63470; ADP-Glo luminescence, NFATc1 peptide; inhibition, % at 12.5 µM; 310,000 tested, 0.43% active; AID 504441; in the data active = inhibition above about 50%;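 also: plate controls were vehicle with enzyme for no effect and no enzyme for full effect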
GSK3B inh: human GSK3beta kinase inhibition. P49841. GST-GSK3beta kinase, ADP-Glo luminescence, 60 min; stronger effect = lower value. activity score (negative = inhibition), % at 10 µM. 300,000 tested, 0.038% active;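 active = more than half of replicate wells score below -50%, meaning over 50% inhibition versus plate controls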;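 also: 0% = median DMSO wells and -100% = median GW8510 positive control wells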
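test system = GST-tagged human GSK3beta kinase, cell-free | reagent = 25 µM ATP with peptide substrate | dosing = one dose of 10 µM per compound | schedule = 60 min reaction, RT | detection = luminescent ADP-Glo measurement of ADP formed | control set = DMSO neutral wells and GW8510 at 20 µM as positive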
STK33 inh: inhibitors of human STK33 kinase; purified STK33, MBP phosphorylation, ADP-Glo luminescence; inhibition, % at 10 µM; 320,000 tested, 0.073% active; AID 2661;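 active = inhibition at or above 25%, using the most active replicate where run in duplicate; inactive = inhibition below 25%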
Target sequence (Q9BYT3 whole entry, looked up): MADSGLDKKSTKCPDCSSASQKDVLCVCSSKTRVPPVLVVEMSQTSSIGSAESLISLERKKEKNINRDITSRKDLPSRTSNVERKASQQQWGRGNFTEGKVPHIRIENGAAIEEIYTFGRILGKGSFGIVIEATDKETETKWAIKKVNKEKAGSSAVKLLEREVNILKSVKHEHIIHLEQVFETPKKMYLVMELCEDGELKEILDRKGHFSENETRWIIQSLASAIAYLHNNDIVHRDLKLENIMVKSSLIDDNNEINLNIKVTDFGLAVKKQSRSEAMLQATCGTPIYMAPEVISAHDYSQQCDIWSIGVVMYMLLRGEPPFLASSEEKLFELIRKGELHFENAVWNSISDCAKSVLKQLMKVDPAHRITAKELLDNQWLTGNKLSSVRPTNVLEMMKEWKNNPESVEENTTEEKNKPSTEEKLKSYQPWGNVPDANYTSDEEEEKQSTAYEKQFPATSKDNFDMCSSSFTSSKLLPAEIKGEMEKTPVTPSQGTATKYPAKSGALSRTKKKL
Arrestin-AP2 inh: blocks beta-arrestin peptide binding to AP2 adaptin. 340,000 tested, 0.31% active. AID 504490. FITC-arrestin peptide / GST-AP2 beads, flow cytometry; AP2 beta2 appendage carries R879A mutation. inhibition, % at 10 µM;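 active = inhibition above a set limit, near 3 SD of compounds lacking own fluorescence, cut at about 54% in these data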;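 also: plate controls were DMSO wells for no effect and 5 µM unlabelled arrestin peptide for full effect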
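System: GST-AP2 R879A glutathione beads | Also added: FITC-arrestin peptide, 50 nM | Times: 12 min plus 1 h, RT | Signal: Bead flow cytometry, FITC channel | Buffer or medium: PBS with 0.05% Tween 20 and 0.1% BSA | Read-out basis: Percent drop in bead-associated FITC signal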
Rin1-Abl PPI inh: human Rin1-Abl interaction inhibition; inhibition, % at 7.35 µM; AID 588664; P00519+Q13671; TR-FRET Rin1/Abl binding, biochemical; 360,000 tested, 0.4% active; in the data active = inhibition above about 5%, passing the limit was not always enough
Starred values were filed as active, the others as inactive; / = no result shown.

SMILES | GSK3 alpha inh | Dyrk1A ADPGlo | GSK3B inh | STK33 inh | Arrestin-AP2 inh | Rin1-Abl PPI inh
COc1cccc(/C=C2/Sc3ccc(C(=O)NCCCN4CCCC4)cc3NC2=O)c1 | 83.8* | 20.4 | -83.1* | 10.5 | -13.9 | -4.0
CN(C)Cc1c(O)ccc2c1O/C(=C\C=C\c1ccccc1)C2=O | 45.6 | 2.8 | -54.0* | 8.0 | 21.1 | -1.1
O=C1Nc2cc(C(=O)NCCCN3CCCC3)ccc2S/C1=C/c1ccccc1F | 42.0 | -1.3 | -66.6* | 1.2 | 23.0 | -0.2
CC(=O)Nc1cccc(-c2csc(C(C)(O)c3ccc(F)c(F)c3)n2)c1 (configuration not stated) | / | / | / | / | / | 3.3
N#C/C(=C\c1ccc(O)c(Br)c1)C(=O)NCc1ccccc1 | 13.3 | 86.3* | -5.1 | 8.2 | 23.9 | 0.5
CN(C)/C=C/C(=O)c1ccc2noc(-c3cccc(F)c3)c2c1 | 2.8 | 19.4 | 3.6 | 35.2* | 11.5 | -1.1
CCN(CC)C(=O)[C@H]1C[C@H](CC(=O)NCCN2CCOCC2)C(=O)N2CCc3c([nH]c4cc(-c5ccco5)ccc34)[C@]12C | / | -0.6 | / | / | 15.7 | -4.3
COc1ccc(-c2ccc(C(=O)Nc3cccc(NS(C)(=O)=O)c3)c3occc23)c(C)c1 | / | / | / | / | / | -1.2
CC(C)CNc1nc(N)c([N+](=O)[O-])c(NC2CCCCC2)n1 | 1.0 | -2.4 | 1.5 | -0.1 | 0.9 | 0.6
CCC(Oc1ccccc1)C(=O)Nc1ncc([N+](=O)[O-])s1 (configuration not stated) | -3.7 | 1.0 | 2.5 | 0.1 | 9.2 | 2.1
CC1(C(=O)Nc2ccc(F)cc2F)CCN1C(=O)CCC1CCCC1 (configuration not stated) | / | / | / | / | / | -1.6
CN(C(=O)c1ccc(NC(=O)Cc2ccc(NC(=O)C3CCN(C(=O)C4CCCCC4)CC3)cc2)cc1)C1CCCC1 | / | / | / | / | -1.3 | 4.0
O=C(Nc1ccon1)c1ccc(N2CCCCC2)c([N+](=O)[O-])c1 | -0.4 | 6.9 | -0.2 | 1.0 | 0.9 | -3.5
COc1cc(C2c3sc(=O)[nH]c3SC3C4CCC(C4)C23)ccc1O (configuration not stated) | 77.6* | 0.1 | 2.6 | 0.6 | -2.0 | -1.3
O=C(Nc1cnccn1)Nc1ccccc1Cl | / | 2.9 | -0.6 | -0.4 | 1.7 | -0.5
N#Cc1c(NC(=O)c2ccc(Br)o2)n(-c2ccccc2)c2nc3ccccc3nc12 | 26.6 | 12.4 | -4.6 | -0.5 | -8.4 | 7.7*
CNC(=O)c1ccc(-c2ccc(F)cc2)s1 | -4.1 | 21.1 | -3.6 | -0.7 | 23.1 | 1.8
O=C(NC1CCN(S(=O)(=O)c2ccccc2F)CC1)c1cccnc1 | -1.0 | 0.0 | 0.3 | -0.6 | 17.6 | 0.2
COC(=O)CC(NC(=O)Nc1ccccc1F)c1ccc2c(c1)OCO2 (configuration not stated) | -0.2 | 2.5 | -3.1 | 0.6 | -8.0 | -0.8
Cc1cc(C)cc(C(O)c2ncc(-c3ccccc3)[nH]2)c1 (configuration not stated) | / | / | / | / | / | -4.8
COCCCNc1nc(N)c([N+](=O)[O-])c(NCC2CCCO2)n1 (configuration not stated) | 81.1* | 49.7 | -0.1 | 1.2 | -2.9 | -1.1
CCCN(CCC)CCCNc1ccc2nnc(-c3ccc(F)cc3)n2n1 | 56.3* | 13.4 | -43.8 | 1.6 | 5.4 | -3.6
COc1cc2c(=O)n(CC3CCCO3)c(=O)n(CC(=O)Nc3ccccc3)c2cc1OC (configuration not stated) | -0.3 | 0.0 | 0.2 | -0.2 | -3.8 | -0.1
COCCNc1nc(NCc2cccc(OC)c2)c2sc(-c3ccccc3)cc2n1 | / | / | / | / | / | -11.2
c1cncc(Nc2nc(-c3cccnc3)cs2)c1 | 9.6 | 31.6 | -10.6 | 34.0* | 1.3 | -2.6
SMILES | GSK3 alpha inh | Dyrk1A ADPGlo | GSK3B inh | STK33 inh | Arrestin-AP2 inh | Rin1-Abl PPI inh
CC1(C(=O)NS(=O)(=O)c2ccccc2)CCN1C(=O)CC1CCCCC1 (configuration not stated) | / | / | / | / | / | -0.5
Clc1ccc2nc3c4ccccc4cnn3c2c1 | -1.4 | 24.0 | -0.7 | 1.8 | -2.6 | -2.2
CCn1c(SCC(=O)Nc2ccc(F)cc2)nnc1C1CC1 | 1.1 | 9.2 | 2.0 | -0.9 | 2.1 | -0.8
Cc1cc(C)n2nc(SCc3nnc(SCc4ccccc4C)s3)nc2n1 | 1.2 | -2.1 | -1.3 | -0.1 | -0.1 | 0.4
CCOC(=O)c1cnc2ccc(OC)cc2c1Nc1ccc(N2CCN(C)CC2)cc1 | 84.0* | 43.8 | -59.0* | -0.3 | 5.0 | -10.2
COc1ccc(CC2=CC(=O)c3ccccc3C2=O)cc1 | -3.8 | 11.1 | 1.1 | 0.9 | 47.9 | 6.8*
Cc1ccc(NC(=O)c2cnc(SCC(=O)c3ccccc3)n(C)c2=O)cc1 | -1.3 | 0.8 | -0.6 | -2.9 | -12.7 | 2.1
CCN(CC)Cc1c(C(=O)N/N=C/c2ccccn2)nnn1-c1nonc1N | 60.2* | -6.2 | -53.9* | 0.8 | 8.6 | -2.8
CCOc1ccc(C(=O)Nc2nnc(SCC(=O)NCC3CCCO3)s2)cc1OCC (configuration not stated) | -1.6 | -3.5 | -7.1 | -1.8 | -3.6 | -3.5
CS(=O)(=O)N1CCN(c2ccccc2NC(=O)c2ccc(Br)o2)CC1 | 52.8* | 43.4 | 1.9 | 23.1 | -1.1 | -0.7
COc1cc(C2c3sc(=O)[nH]c3SC3C(=O)N(c4ccc(C)cc4)C(=O)C32)ccc1O (configuration not stated) | 4.8 | 32.7 | 1.1 | 31.3* | -6.6 | 0.5
O=C(CCN1C(=O)C2C3CC(C(Br)C3Br)C2C1=O)OCC(=O)c1cccc([N+](=O)[O-])c1 (configuration not stated) | -0.5 | -1.9 | 1.9 | 0.5 | -0.3 | 3.4
COc1ccc(Cl)c(Cn2c(NCc3ccco3)nc3c2c(=O)n(C)c(=O)n3C)c1 | 0.1 | 15.8 | / | -1.5 | -11.5 | 11.2*
CN1CCN(c2nc(-c3ccccc3O)nc3ccccc23)CC1 | 4.8 | -0.9 | -1.2 | 32.2* | 37.0 | -5.1
COc1ccccc1-c1nc(-c2ccc(C)nc2OC)no1 | -1.7 | -6.5 | -0.2 | -5.3 | -3.7 | 3.1
CCCCC#Cc1cncc(C(=O)N/N=C/c2ccccc2)c1 | -3.1 | -15.3 | -1.5 | -0.9 | 4.0 | -2.4
O=C1CSC(=S)N1/N=C/c1ccc(O)c(O)c1O | 0.8 | 3.6 | 0.5 | 15.1 | 56.8* | 29.6*
Cc1ccc(-c2nc(Nc3cccc(O)c3)c3ccccc3n2)cc1 | 16.5 | 64.3* | 0.3 | -0.4 | -12.0 | 1.5
Cc1ccnc(NC(=O)C(C)n2cc([N+](=O)[O-])cn2)c1 (configuration not stated) | 25.4 | / | -74.1* | -2.0 | 21.9 | -0.5
COc1ccc2c(c1)CC=C1C2CCC2(C)C(=O)C(=NO)CC12 (configuration not stated) | / | 12.1 | / | / | -23.6 | -1.5
CCCC(=O)NC(=S)Nc1ccccc1F | -1.7 | 0.1 | -0.8 | -1.6 | 11.1 | 6.3*
Cc1ccc(C)n1Cc1ccc(C(=O)O)cc1 | -1.3 | 3.0 | / | -1.9 | -1.3 | 14.8*
CCc1c(C)c(C#N)c2nc3ccccc3n2c1NCCOC | -1.6 | 18.9 | -1.8 | -0.5 | -12.6 | -2.2

From PubChem
